A short description of the series: Toxicity liver stage against HepG2, at 10uM. The format is cell-based. Set-up: test concentration 10 uM, cell line HepG2-A16-CD81EGFP. The conditions noted are these: human, HepG2-A16-CD81EGFP cells; read-out: INHIBITION
An outline of the steps:
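Uninfected HepG2-A16-CD81EGFP cells, 3 × 10^3 per well, 1536-well, plated on prespotted compound at 10 μM final, parasite-free screening media added to match infected plates; puromycin 10 μM positive, DMSO 0.5% negative; run in parallel with 48 h PbLuc assay at 37 °C, 5% CO2; viability by CellTiter-Glo luminescence, normalized to controls.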
On to `CCc1nccn1CCCn1ccnc1-c1[nH]cnc1C`, for which the cytotoxicity at 10 µM is 10%.
Turning to `O=C(CCN1CCc2cncnc2C1)N1CCc2sccc2C1`, the cytotoxicity at 10 µM was 2.37%.
Next, `Cc1nc(NC2CCOCC2)cc(C2CCN2S(C)(=O)=O)n1` (stereo unspecified): 2.31%; `Cc1cccc(CNC(=O)CC2CCN(S(C)(=O)=O)CC2)n1`: -1.57%.
Turning to `C[C@H](c1ccc(F)cc1)n1c(C2CCC2)n[nH]c1=O`, the cytotoxicity at 10 µM is -5.95%.
As to `c1cnc(N2CCOCC3(CNCCO3)C2)nc1` (stereo unspecified), the cytotoxicity at 10 µM was -112%.
As to `COc1cccc(C(=O)N(C)C(C)c2c(C)n[nH]c2C)c1OC` (stereo unspecified), the cytotoxicity at 10 µM is -2.8%.
Consider `Cc1cccc(CN2C[C@@H]3CN(C(=O)c4cnccn4)C[C@@H]3C2=O)c1`, for which the cytotoxicity at 10 µM was 2.43%.
For `Cc1cccc(-c2nnn3c2COC(CNCc2nccs2)C3)c1` (stereo unspecified) the value was 4.51%; for `CCc1cnc(CN(C)C2CCN(CCNS(=O)(=O)CC)C2)o1` (stereo unspecified), 8.94%.
On to `O=C(NC1CCN(c2cccc(OC(F)(F)F)c2)C1=O)C1CC1` (stereo unspecified), for which the cytotoxicity at 10 µM came out at 19.2%.
Regarding `CC(NC(=O)N1CCC2(C1)OCCO2)c1ccc(F)cc1Cl` (stereo unspecified), the cytotoxicity at 10 µM was -5.16%.
With `CN(C)c1nc2c(c(N3CCC(O)CC3)n1)CN(CC1CCOC1)CC2` (stereo unspecified), the cytotoxicity at 10 µM is -0.473%.
Take `CS(=O)(=O)CC1(CNc2cc(C#N)c3cc(Cl)ccc3n2)CC1`: the cytotoxicity at 10 µM was -4.06%.
Next, `Cc1c(C2SCC(=O)Nc3c2c(O)nn3C(C)C)cnn1C` (stereo unspecified): 2.39%; `Cc1nc2c(c(NCC(O)c3ccccc3Cl)n1)CCNCC2` (stereo unspecified): -2.88%.
For `O=C(c1ccccn1)N1CCc2ncnc(-c3ccncc3)c2CC1` the value was -1.82%; for `COc1ccc(C(=O)NCc2ccc(C(=O)O)o2)cc1`, -0.806%.
For `O=C1CC(NCc2cnc(C3CCCCC3)nc2)CN1c1ccccc1` (stereo unspecified), the cytotoxicity at 10 µM is -6.8%.
Next, `Cc1cnn(Cc2ccc(NC(=O)N[C@@H]3C=C[C@H](CO)C3)cc2)c1`: 7.76%.
Next, `CCN(CC)C(=O)[C@@H]1C[C@@H](N)CN1c1nc(N(C)C)nc(C)c1C`: -24.4%; `O=C(c1cc(F)ccc1O)N1CCN(C2CCOCC2)CC1`: -4.9%.
For `O=C(Nc1cccn(CC(F)(F)F)c1=O)c1ccc(F)cc1` the value was 14.3%.
On to `CC(CNC(=O)N1CCNC(=O)CC1)Cc1cccs1` (stereo unspecified), for which the cytotoxicity at 10 µM was -5.62%.
Next, `CC(C)c1ccc(OCCNC(=O)CN2CCN(C)CC2C)cc1` (stereo unspecified): -13.2%; `Cc1cc(C(=O)N2CCCC(c3cc(=O)nc4n3CCC4)C2)on1` (stereo unspecified): -1.28%; `CC(C)(C)N1CC(C(=O)NCc2cn3cccnc3n2)CC1=O` (stereo unspecified): -0.591%.
Next, `CC(C)CC(NCc1cscn1)c1ccccn1` (stereo unspecified): 2.5%; `C[C@@H]1CN(C(=O)CCN2CCOCC2)CC[C@]1(C)O`: -0.51%; `Cc1cc(F)ccc1S(=O)(=O)NCc1[nH]ncc1Br`: 15.1%.
Next, `O=C(NCCNc1ccc(C(F)(F)F)cn1)c1ccc(Br)cc1`: -6.28%.
For the molecule `CCn1c(C)nnc1SCCNc1nc(C)nc2ncccc12`, the cytotoxicity at 10 µM amounted to 0.194%.
Next, `CCn1nc(C)c2nnn(CC(=O)Nc3c(C)cccc3C)c(=O)c21`: 5.22%.
As to `CCc1nnc2n1CCN(C(=O)c1cc3ccc(F)cc3nc1C)C2`, the cytotoxicity at 10 µM is -9.37%.
Next, `Cc1ccc(C)c(C(C)NC(=O)N2CCC(n3cncn3)CC2)c1` (stereo unspecified): -8.78%; `O=C(c1ccncc1F)N1CCCC1c1nc(-c2ccccc2)n[nH]1` (stereo unspecified): 1.34%; `Cc1c(NC(=O)N(C)CCO)cccc1OC1CCCC1`: -0.172%.
Take `Cc1oc(C)c(C(=O)N2CCCN(c3nccs3)CC2)c1C`: the cytotoxicity at 10 µM was found to be 1.53%.
Regarding `CCn1nc(C)c2ncnc(NCCn3cccn3)c21`, the cytotoxicity at 10 µM stood at 7.73%.
Next, `O=C(c1cnco1)N1CCC(Cc2cnc3ccccc3c2)CC1`: 5.08%; `COCCC(=O)N(CCC#N)c1ccc(C)c(C)c1`: 3.43%.
As to `Cc1nnc(NC(=O)NCc2ccc(N3CCOCC3)nc2)s1`, the cytotoxicity at 10 µM was -6.21%.
For `O=c1[nH]c(NCc2cccc(OC(F)F)c2)nc2c1CCNC2` the value was 2.47%; for `OCCN1CCOC2(CCCN(c3cccc(F)c3)C2)C1` (stereo unspecified), 2.01%.
With `Fc1cccc(Cl)c1CN1CCn2c(nnc2C2CC2)C1`, the cytotoxicity at 10 µM came to 8.7%.
Turning to `CNC(=O)COc1ccc(CNc2c(Cl)cccc2C#N)cc1`, the cytotoxicity at 10 µM was -55.9%.
Next, `COC(=O)[C@H](CCSC)NC(=O)Cn1ccc2c(Cl)cccc21`: 2.17%; `Cc1cc(C[S+]([O-])Cc2ccccc2F)on1` (stereo unspecified): -8.37%.
For `Cc1noc(C)c1-c1cc(CCC2CN(C(=O)C(C)C)CCO2)ncn1` (stereo unspecified), the cytotoxicity at 10 µM was determined as 4.16%.
Next, `O=C(O)CCn1ccc2cc(Br)ccc21`: 10.7%.
Next, `O=C(c1cccc(F)c1)N1C[C@@H](CN2CCCCC2)[C@@H](CO)C1`: 3.78%; `CCC1=N[C@@]2(CC[C@@H]3CN(S(=O)(=O)CC)C[C@@H]32)C(=O)N1CC`: 5.22%.
Turning to `CCN1CCO[C@@H]2CN(C(=O)c3cocn3)C[C@@H]2C1`, the cytotoxicity at 10 µM is 0.933%.
On to `O=C(CC1CC1)NC[C@]12COC[C@H]1CN(c1ncccn1)C2`, for which the cytotoxicity at 10 µM was -142%.
For the molecule `CCc1[nH]c2c(CNC(=O)[C@@H]3CCCN3C)cc(C)cc2c1C`, the cytotoxicity at 10 µM was -3.33%.
For `CN1CC2(CCN(C(=O)c3cccc(-n4cccn4)c3)CC2)OC1=O` the value was 4.5%; for `Cc1cc(C)c(C(=O)N2CCc3c(ncn3CCc3ccccc3)C2)[nH]1`, 7.13%.
For the molecule `OCC(O)CSCc1cn(-c2ccc(Cl)c(Cl)c2)nn1` (stereo unspecified), the cytotoxicity at 10 µM was determined as 8.55%.
Next, `O=C(Nc1ccc(F)cc1)C1CNCCN1C(=O)CCc1cccnc1` (stereo unspecified): 2.06%.
Turning to `CCn1cncc1Cn1cccc(C(F)(F)F)c1=O`, the cytotoxicity at 10 µM was -20.7%.
For the molecule `O=C(O)CN1CCc2onc(C(c3ccccc3)c3ccccc3)c2C1`, the cytotoxicity at 10 µM is -0.849%.
Next, `CC(C)Cc1cc(C(=O)N2CCCN(c3ncccn3)CC2)[nH]n1`: 4.57%; `CCOC(=O)c1ccc(S(=O)(=O)NCC(CC)N2CCCC2)cc1` (stereo unspecified): -7.4%; `COCCN1CCC2(CCCN(C(=O)c3cncn3C)C2)CC1`: -1.4%.
Next, `Cn1nc(C(=O)NCc2cccc(Cn3ccnc3)c2)ccc1=O`: 8.53%.
Turning to `COc1ccc(CN2C[C@@H](N(C)Cc3ccco3)[C@H]3OCCC[C@H]32)cc1`, the cytotoxicity at 10 µM stood at 1.18%.
Next, `Cc1ccc(Oc2ncccc2CNC2CCSCC2)cn1`: -8.22%; `O=C(Cn1ccc2ccc(Cl)cc21)/N=c1\[nH]nc(C2CCCO2)s1` (stereo unspecified): 10.8%.
As to `Cc1cc(NC(=O)CCc2ccsc2)n(C)n1`, the cytotoxicity at 10 µM was 17.8%.
Next, `Cc1ccc2c(c1C)OCC2NCc1ccc(C#N)cc1` (stereo unspecified): 25.8%; `Cc1csc(N2CCN(CC(=O)Nc3ccncc3)CC2C)n1` (stereo unspecified): 29.3%; `O=C(c1ncccn1)N1C[C@H]2CCC[C@@]2(COCC2CCOCC2)C1`: -1.11%.
Take `CCOCc1nc2c(c(N(C)Cc3snnc3C)n1)CCNCC2`: the cytotoxicity at 10 µM was 10.7%.
Take `N#Cc1cc(F)c(N2CCC(NS(=O)(=O)c3cccs3)CC2)c(F)c1`: the cytotoxicity at 10 µM stood at 8.76%.
For `CCn1cc(S(=O)(=O)N2CCCC3(CC=CNC3=O)C2)cn1` (stereo unspecified), the cytotoxicity at 10 µM is -2.92%.
For `Cc1nc(C(=O)N2CCN(S(C)(=O)=O)[C@@H]3CS(=O)(=O)C[C@@H]32)cs1` the value was -9.19%.
Next, `CNS(=O)(=O)CC(=O)NC(c1cc(C)sc1C)C(C)C` (stereo unspecified): 0.918%; `Cc1ccc(N2CCO[C@H]3CN(Cc4cnn(C)c4)C[C@H]32)nn1`: 3.86%.
As to `COCCN(CCOC)C(=O)c1cnn(C)c1-n1c(C)ccc1C`, the cytotoxicity at 10 µM is -144%.
Take `CN(C(=O)Cn1nc(-c2ccccc2F)ccc1=O)C1CCS(=O)(=O)C1` (stereo unspecified): the cytotoxicity at 10 µM amounted to 2.21%.
Next, `CN(CC1=CCCN(CCc2ccccn2)C1)C(=O)c1ccco1`: 1.7%; `CCC(O)CN(Cc1ccccc1)S(=O)(=O)c1cnc(C)s1` (stereo unspecified): -42.5%.
Turning to `COCC1CC2(CCN(Cc3nc(C)cs3)CC2)CO1` (stereo unspecified), the cytotoxicity at 10 µM was -111%.
Next, `CC(C)(C)OC(=O)N(CCNS(=O)(=O)N1CCOCC1)C1CC1`: -4.43%; `CC(C)NC(=O)C1CN(C(=O)Nc2ccc(F)cc2)CC12CCOCC2` (stereo unspecified): -80.9%.
For `CC(CCc1ccccc1)NC(=O)CN1CCOCC1` (stereo unspecified) the value was 4.17%; for `CC(C)c1nccc(CN2CCCC(O)(CN3CCCC3)C2)n1` (stereo unspecified), -0.413%.
Next, `Cc1noc(C[C@@H]2COC[C@H]3CN(S(C)(=O)=O)C[C@@H]23)n1`: 12.2%; `CS(=O)(=O)N[C@@H]1CN(Cc2ccc3ncccc3c2)C[C@H]1O`: -4.34%; `CCN(CC)S(=O)(=O)c1ccc(CNc2cc(C)nc(C)n2)cc1`: -5.83%.
Turning to `CN(C)c1cncc(C2CCN(CC(N)=O)CC2)n1`, the cytotoxicity at 10 µM is 3.07%.
Next, `CCNC(=O)NC(=O)CSC(C)c1ccccc1F` (stereo unspecified): 15.6%; `NCCCC(=O)NCC1(O)CCCN(c2ccnc3cccnc23)C1` (stereo unspecified): 3.71%; `CCC(CC)c1cc(C(=O)N2CCN(C(C)C(N)=O)CC2)on1` (stereo unspecified): 5.82%.
For `Cc1ccc(S(=O)(=O)N2CCN(C)C3(CCC(=O)N(C)CC3)C2)s1` (stereo unspecified), the cytotoxicity at 10 µM worked out at 8.63%.
For `CC(C)NC(=O)N1CCCC2(CCCCN2)C1` (stereo unspecified) the value was 11.4%.

(Values after ChEMBL document CHEMBL4513216, “Probing the Open Global Health Chemical Diversity Library for Multistage-Active Starting Points for Next-Generation Antimalarials” (ACS Infect Dis, 2020).)
